Screens: PubChem, Sanford-Burnham Center for Chemical Genomics
STEP inh: inhibitors of human striatal-enriched phosphatase STEP; inhibition, % at 20 µM; P54829; hit rate 0.25% among 360,000; AID 588621; recombinant STEP, OMFP fluorogenic substrate, fluorescence;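 active means inhibition at 20 µM, scaled per plate between control wells, above about 37%, limit read from the data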
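System: STEP (striatal-enriched tyrosine phosphatase) enzyme, cell-free; medium: Bis-Tris pH 6.0 buffer with DTT, detergent; dosing: 20 µM, 1% DMSO; times: reaction 20 min, ambient temperature; detection: fluorescence, 480/540 nm; read-out basis: normalized % inhibition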
LMPTP block: LMPTP (human) inhibition; P24666; recombinant LMPTP-A, OMFP fluorogenic substrate, fluorescence intensity; inhibition, % at 20 µM; hit rate 0.22% among 360,000; AID 651560;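 active means compounds that cut the enzyme signal by at least half of the control window in the single-dose screen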
Target sequence (P24666 whole entry, looked up): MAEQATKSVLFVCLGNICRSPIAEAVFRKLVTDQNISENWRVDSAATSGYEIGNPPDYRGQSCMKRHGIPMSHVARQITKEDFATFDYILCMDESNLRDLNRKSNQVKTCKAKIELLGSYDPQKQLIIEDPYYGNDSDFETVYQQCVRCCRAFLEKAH
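test system = LMPTP-A | amount = 0.625 nM LMPTP-A final | reagent = fluorogenic phosphatase substrate OMFP at 400 µM final | incubation = 50 min at room temperature | benchmarks = no-enzyme low control, uninhibited high control | medium = Bis-Tris pH 6.0, DTT, detergent | signal = fluorescence intensity of OMFP turnover product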
Scp1 inh: Scp-1 (human) phosphatase inhibition | Q9GZU7 | Recombinant Scp1, phosphopeptide, malachite green phosphate absorbance | inhibition, % at 20 µM | hit rate 0.88% among 340,000 | AID 493091;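 active means inhibition above about 50% at 20 µM, limit read from the data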
Target sequence (Q9GZU7 76-261 limits assumed): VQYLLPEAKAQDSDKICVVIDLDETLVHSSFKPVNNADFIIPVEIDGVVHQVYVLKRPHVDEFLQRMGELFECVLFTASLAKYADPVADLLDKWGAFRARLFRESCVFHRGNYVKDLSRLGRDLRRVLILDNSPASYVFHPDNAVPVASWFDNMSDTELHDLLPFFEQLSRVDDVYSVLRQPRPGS
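System: truncated SCP-1 phosphatase (76-261aa); medium: Tris acetate buffer pH 5.5 with MgCl2 and Tween-20; incubation: 45 min room-temperature reaction, 5 min colour, 30 min stabiliser; compound: single 20 µM dose, 1% DMSO; reagent: Phosphorylated 17-residue peptide substrate; read-out: % inhibition at 20 µM; technique: colorimetric free-phosphate detection, absorbance 630 nm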
DNMT1 inh: inhibitors of human DNMT1 | P26358 | DNMT1 molecular beacon, Hinp1I cleavage, fluorescence | inhibition (reported as % activation of signal), % at 10 µM | hit rate 0.83% among 360,000; in the data active means inhibition above about 50%
SUMO1-SIM PPI: SUMO1-SIM interaction modulation; P63165; SUMO1 binding to a labelled peptide, TR-FRET, 1 h; inhibition, % at 20 µM; hit rate 0.33% among 360,000; AID 602429; in the data active means inhibition above about 37%
Target sequence (P63165 whole entry, looked up): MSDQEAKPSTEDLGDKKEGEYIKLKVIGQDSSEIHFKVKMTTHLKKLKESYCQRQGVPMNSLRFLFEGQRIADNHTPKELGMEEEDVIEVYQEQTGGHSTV
Large screens that a line does not name were inactive. An excerpt weighted towards active compounds, which were near 1.8% of everything screened.

Cn1nc(CC(=O)NCc2ccc(F)cc2)c2ccccc2c1=O	SUMO1-SIM PPI 46.1
CCCCCCCCCCCCCCCCCCNc1ccn(C2OC(COP(=O)(O)OCC3OC(n4cc(F)c(=O)[nH]c4=O)CC3O)C(O)C2O)c(=O)n1 (configuration not stated)	DNMT1 inh 80
COc1cccc(CCC(=O)N2CCC(n3nccc3NC(=O)CC(C)C)CC2)c1	SUMO1-SIM PPI 102
CCOC(=O)Cc1ccc(Nc2nc3cc(-c4ccccc4C)sc3c(=O)n2C)cc1	none (no result: Scp1 inh)
O=C1NC[C@H](CCCCN2CCN(CCC3CCCCC3)C(=O)C2=O)N(CCc2ccccc2)C1=O	none (no result: STEP inh, Scp1 inh, DNMT1 inh)
COc1ccc(C(=O)C[N+]2(C)CCOCC2)cc1	Scp1 inh 101
CN(C)S(=O)(=O)c1ccc(C(=O)OCC2CCCO2)cc1 (configuration not stated)	none
Oc1c(CN2CCOCC2)cc(CN2CCOCC2)c(O)c1O	DNMT1 inh 57.5
O=C(NC1CCN(Cc2ccccc2)CC1)C(NS(=O)(=O)c1cccc2nsnc12)c1ccccc1 (configuration not stated)	none
COc1ccccc1CN(C)C(=O)C(c1ccccc1)c1ccccc1	none
Cc1ccccc1N=Nc1ccc(O)c2ncccc12	DNMT1 inh 71
CCOC(=O)N1CCN(C(=O)COC(=O)Cc2ccc(Cl)cc2)CC1	none
CCOC(=O)c1c2c(n(Cc3ccccc3)c1C)C(=O)C(=O)c1ccccc1-2	DNMT1 inh 93
COc1ccc(C(O)c2ncc(-c3ccccc3F)[nH]2)cc1 (configuration not stated)	DNMT1 inh 51 (no result: Scp1 inh)
CCc1ccc(/C=C2/SC(=S)N(CCC(=O)Nc3cccc(C(=O)O)c3)C2=O)cc1	none
COc1ccc(NC(=O)C2(C)Cc3c(-c4cccc(C(F)(F)F)c4)ccnc3O2)cn1 (configuration not stated)	none (no result: Scp1 inh)
Cn1c(SCC(=O)NC2CCCCC2)nnc1-c1cccc(N)c1	SUMO1-SIM PPI 40.5
Cc1ccc(/C=C/C(=O)N2CCN(S(=O)(=O)c3cccs3)CC2)o1	none
O=S(=O)(O)c1cc(O)c2c(O)c(N=Nc3cc(Cl)ccc3O)c(S(=O)(=O)O)cc2c1	STEP inh 100.8, LMPTP block 102.1, Scp1 inh 83.3, DNMT1 inh 84.8, SUMO1-SIM PPI 84.2
S=c1[nH]nc(-c2cccnc2)n1/N=C/C=C/c1ccccc1	none
CCn1cc(C(=O)O)c(=O)c2cnc(N3CCN(C(=S)NC(=O)c4ccc(F)c(F)c4)CC3)nc21	none
CN1OC[C@@H]2CN(C(=S)NCCc3ccccc3)[C@H](c3ccccc3Br)C[C@@H]21	none (no result: Scp1 inh)
O=c1c2c3nc4ccccc4nc3n(/N=C/c3ccco3)c2ncn1CCC1=CCCCC1	Scp1 inh 88
CCc1cc(Cn2nc(-c3ccccc3)cc2C(=O)NCc2cccs2)on1	none
Cc1ccc(-c2nn(C)c(=O)c3ccccc23)cc1S(=O)(=O)NCCN1CCOCC1	none
O=C(NCCN1CCC(n2c(=O)[nH]c3ccccc32)CC1)c1cccnc1Cl	none (no result: STEP inh, Scp1 inh, DNMT1 inh)
Cc1oc(-c2cc(F)ccc2F)nc1CN1CCC(C(=O)N2CCOCC2)CC1	SUMO1-SIM PPI 44
O=C(O)C1Nc2c(O)cc(Cl)c([N+](=O)[O-])c2C2C=CCC12 (configuration not stated)	STEP inh 97.3, LMPTP block 90.9, Scp1 inh 62.0, DNMT1 inh 89.0, SUMO1-SIM PPI 103.9
CN(C)CCNC(=O)C1(C)Cc2c(-c3cccc(C(F)(F)F)c3)ccnc2O1 (configuration not stated)	none (no result: Scp1 inh)
Cc1ccsc1C=Nc1ccc(O)cc1	DNMT1 inh 89.4, SUMO1-SIM PPI 67.9
O=C(O)CSc1ncnc2sc(-c3ccccc3)cc12	none
Nc1nnc(CC(=O)N/N=C/c2ccc(-c3ccc(F)cc3)o2)s1	none
Cc1ccc(/C=C2\C(=N)N3N=C(CC(=O)N4CCCCC4)SC3=NC2=O)cc1	none
O=C(NCCc1ccc(Cl)cc1Cl)c1cncc(Br)c1	none
O=C(NCc1ccco1)c1sc(=S)n2c1[nH]c(=O)c1ccccc12	none
COc1ccc(C(=S)N2CCCCCC2)cc1	none
CN(C)C(=O)c1cccc(-c2cnc3c(NC=O)cc(-c4ccccc4N(C)C)cn23)c1	DNMT1 inh 140.6 (no result: Scp1 inh)
CCCN(CCC)C1=CC(=[N+]2CCCC2)CC(C)(C)C1	Scp1 inh 77
Cc1cc(C)c(C#N)c(SCC(=O)Nc2nonc2N)n1	SUMO1-SIM PPI 46.0
COc1ccc2cc(C(=O)Nc3ccccc3)sc(=O)c2c1OC	none
CCCCn1c(N)c(N(CC(C)C)C(=O)c2cc(-c3ccco3)nc3ccccc23)c(=O)[nH]c1=O	none
Cn1c(SCC(=O)Nc2ccc3nc(SCC(=O)N4CCCC4)sc3c2)nnc1-c1ccccc1	Scp1 inh 102.4 (no result: STEP inh, LMPTP block, DNMT1 inh, SUMO1-SIM PPI)
CN1CCN(CCCNC(=O)c2ccc(Cn3c(=S)[nH]c4ccc(Br)cc4c3=O)cc2)CC1	none
COc1ccc(N=Cc2cc(Cc3ccccc3Cl)cc([N+](=O)[O-])c2O)cc1OC	Scp1 inh 67.2
CC(NC1=CC(=O)c2cccnc2C1=O)C(O)c1ccccc1 (configuration not stated)	DNMT1 inh 72
Cc1ccc(-n2nc3c(c2NC(=O)C(C)(C)C)CSC3)c(C)c1	none
C=CC(=O)NCC1OCCc2ccccc21 (configuration not stated)	none
S=C(NCCCN1CCOCC1)NCCCN1CCOCC1	STEP inh 93.6
O=C(NCCCNC(=O)c1cnccn1)c1ccc(Cl)cc1	none
COc1ccc(N=C2S/C(=C\c3ccc(OCC(=O)O)cc3)C(=O)N2CCc2c[nH]c3ccccc23)cc1	STEP inh 96.4, SUMO1-SIM PPI 97.9
O=[N+]([O-])c1ccccc1N/N=C/c1cccc(O)c1O	SUMO1-SIM PPI 44.6
CCN(Cc1ccccc1)C(=O)C1CCN(Cc2ccc(SC)cc2)CC1	SUMO1-SIM PPI 42
O=P1(NC2CCCC2)OCC2(CO1)COP(=O)(NC1CCCC1)OC2 (configuration not stated)	none
Cc1ccc(S(=O)(=O)N2C[C@@H](C)[C@]3(C2)[C@H](O)[C@H](OC(=O)Nc2c(C)noc2C)C[C@H]2C(=O)N(c4ccccc4)C(=O)[C@H]23)cc1	none (no result: Scp1 inh)
CC1(C)Cc2c(sc(NC(=O)/C=C/C(=O)O)c2C#N)CO1	none
O=c1nc2s/c(=C\c3ccco3)c(=O)n2nc1Cc1ccc(F)cc1	Scp1 inh 77.4
COc1ccc(-c2c(C#Cc3ccsc3)c3ccccc3n2C)cc1	LMPTP block 51
O=C(CN1C(=O)NC2(CCCC2)C1=O)Nc1cc(Cl)ccc1Oc1ccccc1	SUMO1-SIM PPI 40
